Read-outs that look alike come from different tables or passages of the source.
System: A549 human cancer cell line
Experiment: A549 differential cytotoxicity
Type: cell-based
Settings: for HCR (hypoxia cytotoxicity ratio): A549, oxic vs anoxic IC50, 4 h incubation then 48 h oxic exposure; for IC50: Homo sapiens
How it was run: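 A549 cells plated at 6000/well in MEM-alpha with 10% FBS and 0.02 mM 2′-deoxycytidine, attached 2 h. Anoxic arm in a Coy chamber with preconditioned medium and degassed plates; normoxic arm at 95% air/5% CO2. Final 50 μg mL−1 to 5 pg mL−1, duplicate wells. 4 h exposure, then 48 h aerobic without media change.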

[1] = A549, read-out: IC50 [anoxic] (μM) ± SEM
[2] = A549, read-out: IC50 [oxic] (μM) ± SEM

Compound	HCR (hypoxia cytotoxicity ratio)	IC50 [1]	IC50 [2]
COc1ccc2c(C(=O)c3cc(OC)c(OC)c(OC)c3)c(-c3ccc(OC)c(OC(C)(C)c4ccc([N+](=O)[O-])s4)c3)[nH]c2c1 [KGP354 (25), (6-Methoxy-2-(4-methoxy-3-((2-(5-nitrothiophen-2-yl)propan-2-yl)oxy)phenyl)-1H-indol-3-yl)(3,4,5-trimethoxyphenyl)methanone]	79	0.07 ± 0.02 µM	5.53 ± 2.22 µM
COc1cc(C2=CCCc3c2ccc(OC)c3OC(C)c2cnc([N+](=O)[O-])n2C)cc(OC)c1OC (stereo not drawn) [KGP291 (16), 5-(1-((2-Methoxy-5-(3,4,5-trimethoxyphenyl)-7,8-dihydronaphthalen-1-yl)oxy)ethyl)-1-methyl-2-nitro-1H-imidazole]	7.6	0.05 ± 0.004 µM	0.38 ± 0.03 µM
COc1cc(C2=CCCCc3c2ccc(OC)c3OC(C)c2ccc([N+](=O)[O-])s2)cc(OC)c1OC (stereo not drawn) [KGP304 (20), 2-(1-((3-Methoxy-9-(3,4,5-trimethoxyphenyl)-6,7-dihydro-5H-benzo[7]annulen-4-yl)oxy)ethyl)-5-nitrothiophene]	6.0	0.38 ± 0.12 µM	2.27 ± 1.01 µM
COc1cc(C2=CCCCc3c2ccc(OC)c3OCc2ccc([N+](=O)[O-])s2)cc(OC)c1OC [KGP305 (19), 2-(((3-Methoxy-9-(3,4,5-trimethoxyphenyl)-6,7-dihydro-5H-benzo[7]annulen-4-yl)oxy)methyl)-5-nitrothiophene]	0.2	0.22 ± 0.09 µM	0.05 ± 0.005 µM
COc1cc(C2=CCCCc3c2ccc(OC)c3OC(C)c2cnc([N+](=O)[O-])n2C)cc(OC)c1OC (stereo not drawn) [KGP292 (22), 5-(1-((3-Methoxy-9-(3,4,5-trimethoxyphenyl)-6,7-dihydro-5H-benzo[7]annulen-4-yl)oxy)ethyl)-1-methyl-2-nitro-1H-imidazole]	4.8	0.14 ± 0.04 µM	0.67 ± 0.13 µM
COc1cc(C2=CCCc3c2ccc(OC)c3OCc2ccc([N+](=O)[O-])s2)cc(OC)c1OC [KGP24 (12), 2-(((2-Methoxy-5-(3,4,5-trimethoxyphenyl)-7,8-dihydronaphthalen-1-yl)oxy)methyl)-5-nitrothiophene]	1.0	0.48 ± 0.04 µM	0.46 ± 0.05 µM
COc1cc(C2=CCCc3c2ccc(OC)c3OCc2cnc([N+](=O)[O-])n2C)cc(OC)c1OC [KGP105 (15), 5-(((2-Methoxy-5-(3,4,5-trimethoxyphenyl)-7,8-dihydronaphthalen-1-yl)oxy)methyl)-1-methyl-2-nitro-1H-imidazole]	6.2	0.04 ± 0.003 µM	0.25 ± 0.02 µM
COc1ccc2c(C(=O)c3cc(OC)c(OC)c(OC)c3)c(-c3ccc(OC)c(OCc4ccc([N+](=O)[O-])s4)c3)[nH]c2c1 [KGP311 (23), (6-Methoxy-2-(4-methoxy-3-((5-nitrothiophen-2-yl)methoxy)phenyl)-1H-indol-3-yl)(3,4,5-trimethoxyphenyl)methanone]	79.7	0.07 ± 0.04 µM	5.58 ± 3.59 µM
COc1cc(C2=CCCc3c2ccc(OC)c3OC(C)(C)c2ccc([N+](=O)[O-])s2)cc(OC)c1OC [KGP66 (14), 2-(2-((2-Methoxy-5-(3,4,5-trimethoxyphenyl)-7,8-dihydronaphthalen-1-yl)oxy)propan-2-yl)-5-nitrothiophene]	2.6	0.05 ± 0.01 µM	0.13 ± 0.06 µM
Nc1n[n+]([O-])c2ccccc2[n+]1[O-] [TPZ (1), tirapazamine, reference compound]	8.9	7.1 µM	63.5 µM
COc1cc(C2=CCCc3c2ccc(OC)c3OC(C)c2ccc([N+](=O)[O-])s2)cc(OC)c1OC (stereo not drawn) [KGP25 (13), 2-(1-((2-Methoxy-5-(3,4,5-trimethoxyphenyl)-7,8-dihydronaphthalen-1-yl)oxy)ethyl)-5-nitrothiophene]	11.0	0.25 ± 0.08 µM	2.74 ± 1.13 µM
COc1ccc2c(C(=O)c3cc(OC)c(OC)c(OC)c3)c(-c3ccc(OC)c(OC(C)c4ccc([N+](=O)[O-])s4)c3)[nH]c2c1 (stereo not drawn) [KGP343 (24), (6-Methoxy-2-(4-methoxy-3-(1-(5-nitrothiophen-2-yl)ethoxy)phenyl)-1H-indol-3-yl)(3,4,5-trimethoxyphenyl)methanone]	33.8	0.12 ± 0.06 µM	4.06 ± 1.89 µM
COc1cc(C2=CCCCc3c2ccc(OC)c3OCc2cnc([N+](=O)[O-])n2C)cc(OC)c1OC [KGP293 (21), 5-(((3-Methoxy-9-(3,4,5-trimethoxyphenyl)-6,7-dihydro-5H-benzo[7]annulen-4-yl)oxy)methyl)-1-methyl-2-nitro-1H-imidazole]	9.0	0.04 ± 0.005 µM	0.36 ± 0.02 µM
